G6PDH CS: counter-screen for G6PDH assay hits: L. mesenteroides G6PDH inhibition | AID 1020 | Purified L. mesenteroides G6PDH, diaphorase/resazurin coupled fluorescence, 45 min | actives 0.12% (n = 200,000) | inhibition, % at 5 µM; in the data active = inhibition above about 50%
Redox H2O2 prof: compounds producing H2O2 with reducing agent – biochemical, NIH compound library profiling, artefact control for MLSCN library redox annotation, primary screen. DTT-dependent redox cycling H2O2, phenol red/HRP absorbance; 100% = 100 µM peroxide control, 0% = buffer. activation, % at 10 µM. actives 0.03% (n = 200,000);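 active = activation of at least 50% relative to the plate's high and low controls in the primary single-dose screen; inactive = activation below 50%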;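 also: compound incubated with DTT at 0.8 mM final as the reducing agent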
Diaphorase inh: inhibits diaphorase or chemically oxidizes, flagging diaphorase assay artifacts; diaphorase resazurin-to-resorufin fluorescence, NADH, 16 min; bacterial (C. kluyveri) enzyme, not human; inhibition, % at 20 µM; actives 0.69% (n = 190,000);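 active = primary screen inhibition at 20 µM above a set limit, cut at about 50% in these data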;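 also: plate controls were DMSO with full reaction for no effect and wells lacking NADH for full effect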
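Benchmarks: positive control wells lacking NADH, neutral wells with DMSO only. System: bacterial diaphorase enzyme (C. kluyveri). Input: 0.14 U/mL diaphorase, enzyme working solution. Detection: resorufin fluorescence, excitation 544 nm, emission 590 nm. Times: 16-min room-temperature incubation before reading.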
Diaphorase act: counter-screen for diaphorase-based assays: diaphorase activators and chemical reducers; Diaphorase/resazurin coupled assay, resorufin fluorescence, 16 min; hits give high values; 1 = vehicle wells, 0 = NADH-free wells; actives 0.005% (n = 190,000); activation factor at 20 µM; AID 1229;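 active = diaphorase activity raised at least twofold by the compound at 20 µM; inactive = activation factor below 2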
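Material: bacterial diaphorase enzyme (C. kluyveri); amount: enzyme 0.07 U/mL final; reagent: NADH substrate 0.114 mM plus resazurin dye 0.1 mM, final; doses: single compound dose of 20 µM, 1% DMSO final; timing: 16 min enzyme reaction, ambient temperature; measured by: fluorescence of resorufin, 544 nm excitation, 590 nm emission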
PMI act satM6P: PMI (human) activation, high substrate | P34949 | coupled PMI enzyme assay, resazurin fluorescence, 20 min; hits give high values; 1 = untreated enzyme, 0 = substrate-free blank | activation factor at 20 µM | actives 0.34% (n = 190,000) | AID 1216;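 active = activation factor of 2 or more at 20 µM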
Target sequence (P34949 whole entry, looked up): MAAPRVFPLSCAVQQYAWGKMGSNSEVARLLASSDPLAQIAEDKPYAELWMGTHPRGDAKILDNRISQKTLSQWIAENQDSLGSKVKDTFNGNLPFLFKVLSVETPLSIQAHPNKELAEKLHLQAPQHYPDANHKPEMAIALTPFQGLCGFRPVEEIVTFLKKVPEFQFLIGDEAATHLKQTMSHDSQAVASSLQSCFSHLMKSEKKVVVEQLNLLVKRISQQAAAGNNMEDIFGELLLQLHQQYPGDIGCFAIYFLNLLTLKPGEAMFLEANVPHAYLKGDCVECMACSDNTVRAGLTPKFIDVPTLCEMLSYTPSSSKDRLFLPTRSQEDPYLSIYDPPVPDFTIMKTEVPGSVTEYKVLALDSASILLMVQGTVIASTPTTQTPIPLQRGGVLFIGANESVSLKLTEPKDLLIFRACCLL
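Test system: Human PMI in coupled enzyme assay | Input: 15 ng/mL PMI | Medium: HEPES-buffered pH 7.4 with magnesium and detergent | Compound: One concentration, 20 µM, in 1% DMSO | Incubation: Enzyme reaction with compound 20 min at room temperature | Detection: Diaphorase-driven resazurin-to-resorufin fluorescence, excitation 544, emission 590 nm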
PMI act: increases human mannose-6-phosphate isomerase activity; actives 0.005% (n = 190,000); purified human PMI, coupled resazurin fluorescence, 20 min; hits give high values; 1 = vehicle control, 0 substrate-free wells; activation factor at 20 µM; P34949;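 active = activation factor of 2 or more at 20 µM, relative to plate controls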
An asterisk follows results filed as active; . = no result given. Only some compounds are listed: those with a hit (about 1.1% of all), similar ones and a draw of the others.

SMILES	G6PDH CS	Redox H2O2 prof	Diaphorase inh	Diaphorase act	PMI act satM6P	PMI act
O=C(O)c1ccc(/C=N/NC(=O)c2cc(-c3ccc4c5c(cccc35)CC4)n[nH]2)cc1	2	0	68*	0.3	1	1
CCn1c(-c2ccc(C)cc2)n[nH]c1=S	8	0	10	0.9	1.1	1
Cc1cccc(NC(=O)c2sc3nc(-c4ccccc4)cn3c2C)n1	-53	1	10	0.9	0.8	0.8
COc1ccc2[nH]c3c(=S)nc[nH]c3c2c1	6	-1	26	0.7	2.6*	1.8
CCCCC(=O)Nc1ccc(C(=O)NNC(=O)c2ccc(C)c(Br)c2)cc1	-8	0	-7	1.1	0.9	0.9
CCN1CCCc2cc(CN(CCN3CCOCC3)C(=S)Nc3cc(F)cc(F)c3)ccc21	5	0	17	0.8	0.8	0.9
COc1ccc(CNc2ccc3cn[nH]c3c2)c(OC)c1OC	28	0	57*	0.4	0.7	0.6
CCc1cc(C(=O)N2CCc3c([nH]c4ccccc34)C2c2ccc(OC)cc2F)no1 (configuration not stated)	9	-1	19	0.8	0.9	0.9
Brc1ccc(C2Nc3cccc4cccc(c34)N2)o1	36	1	85*	0.1	0.7	1
Cc1nc2cc(-c3ccsc3-n3c(C)ccc3C)[nH]n2c(=O)c1Cl	7	0	64*	0.4	0.9	0.9
CCOC(=O)C1=C(Cc2ccc(OC)cc2)C(=O)c2ccccc2C1=O	57*	-3	31	0.7	1	0.8
COc1ccc(NC(=O)C(c2cc3c(cc2[N+](=O)[O-])OCO3)N(C)c2ccccc2)cc1 (configuration not stated)	-3	0	0	1	0.6	0.7
CC(Sc1nc2cc(Cl)ccc2s1)C(=O)Nc1cccc(S(=O)(=O)N2CCOCC2)c1 (configuration not stated)	8	0	66*	0.3	1	1
O=C1NC(c2ccccc2)Nc2c1sc(=S)n2-c1ccccc1 (configuration not stated)	7	-1	19	0.8	2.2*	1.7
COc1ccc(OC)c(-c2c3cc(O)c(=O)cc-3oc3cc(O)c(O)cc23)c1	32	2	88*	0.1	0.4	0.4
O=C(COC(=O)CCS(=O)(=O)c1ccc(Cl)cc1)NCCc1ccc(Cl)cc1Cl	13	0	8	0.9	1.1	1.1
Cc1ccc(S(=O)(=O)N=Nc2c(O)[nH]c3ccccc23)cc1C	3	0	4	1	2.2*	1.9
O=C(O)C1=C(OCc2ccccc2)C(=O)NCC1	7	-1	4	1	1.1	1.1
O=C(O)c1cc(-c2ccco2)nc2ccc(Br)cc12	-4	0	65*	0.3	1.3	1.1
CCOC(=O)c1ccc(NC(=O)CSC(=S)N2CCOCC2)cc1	6	0	13	0.9	1	1
O=C(CCc1nc2ccccc2c(=O)[nH]1)OCCOc1ccc(Cl)cc1	15	-2	11	0.9	0.9	0.9
N#Cc1c(-c2ccco2)c2c([nH]c1=S)CCCC2	-31	.	20	0.8	1.8	1.3
Cc1ccc(-c2[nH]c(=S)[nH]c(=O)c2C#N)cc1	10	0	78*	0.2	1.1	1.1
O=C(CN1CCN(CCN2C(=O)c3cccc4cccc(c34)C2=O)CC1)c1ccc(Cl)cc1	-19	0	0	1	2.6*	1.7
c1csc(C2Nc3cccc4cccc(c34)N2)c1	17	-1	62*	0.4	0.9	0.9
SMILES	G6PDH CS	Redox H2O2 prof	Diaphorase inh	Diaphorase act	PMI act satM6P	PMI act
Cc1cc(C(=O)NC(C)Cc2ccccc2)cc(C)c1[N+](=O)[O-] (configuration not stated)	3	0	69*	0.3	1	1
CCN1C(=O)N(C(C)=O)C2C1N(C(C)=O)C(=O)N2C(C)=O (configuration not stated)	2	0	9	0.9	1	0.9
COc1ccc(OC)c(-n2c(=S)[nH]c3cc(C(=O)N(C)Cc4ccccc4)ccc3c2=O)c1	-2	0	26	0.7	0.9	0.9
O=C(c1ccccc1)N1CCN(S(=O)(=O)c2cccc(NS(=O)(=O)c3ccccc3)c2)CC1	8	0	-3	1	1	1.1
O=C(CNC1CCCCCC1)c1cccs1	10	0	7	0.9	1.6	1.4
COc1ccc(Cc2nc3ccccc3n2C)cc1	3	0	17	0.8	1.2	1.2
CC(C)(C)CC(C)(C)NC(=S)Nc1ccc2nc(-c3ccccn3)c(-c3ccccn3)nc2c1	38	4	35	0.7	1.2	1.2
Cc1nn(CCC(=O)NNC(=S)Nc2ccc([N+](=O)[O-])cc2)c(C)c1[N+](=O)[O-]	2	0	86*	0.1	0.9	0.9
S=c1[nH]nc(-c2ccco2)n1/N=C/C=C/c1ccccc1	1	0	57*	0.4	0.9	0.8
COCCNC(=O)C(c1ccccc1F)N(C(=O)C(=O)NC1CCCC1)C1CCCCC1 (configuration not stated)	10	1	15	0.8	0.9	0.9
CC1=C(C#N)c2nc(N)c(C#N)c(C)c2/C1=C\c1ccc(-c2ccccc2C(=O)O)o1	-5	0	62*	0.4	0.9	1.2
Oc1ccc(-c2csc(Nc3ncccn3)n2)cc1O	29	-2	52*	0.5	0.7	0.4
CCOc1ccc(NC(=S)N2CCN(c3ccc(N4CCOCC4)nn3)CC2)cc1	10	-1	17	0.8	0.9	1
C=CCn1c(SCC(=O)c2ccc(O)c(O)c2)nnc1-c1ccccc1OC	10	2	64*	0.4	0.8	0.7
Cc1ccc(NS(=O)(=O)c2ccc3[nH]c(=O)sc3c2)cc1	2	-1	10	0.9	1	1
CCOc1ccc(N2CSC3=C(C#N)C(c4ccco4)CC(=O)N3C2)cc1 (configuration not stated)	23	0	42	0.6	1.6	1.3
Fc1ccc(N/N=C/c2ccc(N3CCOCC3)cc2)c(F)c1	-10	-2	10	0.9	2.2*	1.7
COc1ccc2cc3c(N)c(C(=O)NCc4ccco4)sc3nc2c1	-63	2	29	0.7	0.9	0.9
COC(=O)CC1NCCc2cc(OC)c(OC)cc21 (configuration not stated)	-5	0	2	1	1.1	1.1
Oc1ccc(-c2csc(-c3ccccc3)n2)cc1O	19	-6	71*	0.3	0.7	0.4
CN(C)c1ccc(C(=S)N2CCCCC2)cc1Br	9	0	11	0.9	0.9	0.9
